Screens deposited in PubChem by several laboratories.
Exocytosis inh: lytic granule exocytosis inhibition; TALL-104 LAMP-1 surface exposure, flow cytometry; cells stimulated with thapsigargin and PMA; inhibition, % at 10 µM; hit rate 0.66% among 360,000;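 active = inhibition above about 55%, limit read from the data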
NTR1 ag: agonists of human neurotensin receptor NTR1; hit rate 0.17% among 330,000; NTR1-U2OS beta-arrestin-GFP spot imaging, agonist mode; P30989; activation, % at 20 µM;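 active = activation at or above 40% of the spot to cytoplasm intensity ratio, with at least 20 cells analyzed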
MC4R barr agon: human MC4R agonism via beta-arrestin; U2OS MC4R beta-arrestin complementation, luminescence; percent of melanotan II response, DMSO zero; activation, % at 8.9 µM; AID 540308; hit rate 0.98% among 360,000;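 active = activation above a per-plate cutoff, the mean activation of sample wells on that plate plus 3 SD, cut at about 8% in these data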
Target sequence (P32245 whole entry, looked up): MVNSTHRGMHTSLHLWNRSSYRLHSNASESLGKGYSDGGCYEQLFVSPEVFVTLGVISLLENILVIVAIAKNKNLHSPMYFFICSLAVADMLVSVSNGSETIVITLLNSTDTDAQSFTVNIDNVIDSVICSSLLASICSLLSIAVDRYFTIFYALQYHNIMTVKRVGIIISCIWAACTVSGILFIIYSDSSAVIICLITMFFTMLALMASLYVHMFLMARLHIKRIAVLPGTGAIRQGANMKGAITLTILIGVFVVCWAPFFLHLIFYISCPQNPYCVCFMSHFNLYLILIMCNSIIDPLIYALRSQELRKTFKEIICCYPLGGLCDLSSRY
MC4R antag cAMP: blocks human MC4R cAMP signaling; P32245; MC4R-expressing cells, MTII-stimulated cAMP, LANCE TR-FRET; inhibition, % at 6.5 µM; hit rate 0.48% among 360,000; AID 540295;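 active = inhibition above its plate's cutoff, the mean of tested wells on that plate plus 3 SD, cut at about 29% in these data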
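Assay system: U2OS cells stably expressing human melanocortin 4 receptor (MC4R) / Dosing: 6.5 µM / Timing: compound 30 min, challenge 1 h, detection 1 h / Measured by: Eu-cAMP/anti-cAMP TR-FRET, emission 671 nm / Replicates: singlicate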
Bfl-1 A1 inh: inhibitors of the anti-apoptotic protein A1, read as caspase activation | MEF A1-2A-BIM cells, Caspase-Glo 3/7 luminescence, 3 h; percent of clofoctol response, vehicle zero | hit rate 0.066% among 330,000 | caspase activation, % (test concentration not listed);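 active = over half of replicate activation scores above 10%, or exactly half above 10 with the replicate mean above 10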
HGIII-sPLA2 inh: Inhibits HGIII-sPLA2 liposome hydrolysis, primary screen. Q9NZ20. QFRET BODIPY PC-A2 liposome hydrolysis, fluorescence. inhibition, % at 12.2 µM. hit rate 0.56% among 370,000. AID 743126;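 active = inhibition above mean plus 3 SD of compounds lying within the high and low control bounds, cut at about 19% in these data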
U2OS cAMP counter: counter-screen for MC4R antagonists: nonselective cAMP signaling inhibitors; shares compounds with MC4R antag cAMP; parental U2OS, forskolin cAMP, LANCE TR-FRET; inhibition, % at 6.5 µM; hit rate 26% among 1,600;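 active = mean inhibition over triplicates above the low-control well mean plus 3 SD, set per campaign, cut at about 13% in these data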;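 note: signal is single emission at 671 nm which falls as cellular cAMP rises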
MC4R antag conf: human MC4R cAMP antagonism confirmation; hit rate 27% among 1,600; inhibition, % at 6.5 µM; shares compounds with MC4R antag cAMP; MC4R-expressing cells, MTII-stimulated cAMP, TR-FRET; in the data active = inhibition above about 29%
MC4R barr conf: human MC4R beta-arrestin agonism confirmation. shares compounds with MC4R barr agon. U2OS MC4R beta-arrestin recruitment, luminescence; scaled DMSO 0%, Melanotan II 100%. activation, % at 8.9 µM. hit rate 31% among 2,400;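 active = mean activation across replicates above the hit cutoff set in the earlier primary screen, cut at about 8% in these data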
MOR DOR agonist: activates mu-delta opioid heterodimer, MC4R agonist counter-screen; activation, % at 9.2 µM; shares compounds with MC4R barr agon; AID 602194; U2OS PathHunter beta-arrestin, beta-gal luminescence; percent of deltorphin B response, DMSO zero; hit rate 5.8% among 2,400;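 active = mean activation across replicates exceeds the hit threshold derived in the earlier primary screen, cut at about 18% in these data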
Exocytosis CP01: blocks lytic granule exocytosis; shares compounds with Exocytosis inh; TALL-104 cells, LAMP-1 externalization, flow cytometry; stimulated with PMA plus thapsigargin; inhibition, % at 10 µM; hit rate 11% among 1,500; AID 651954; in the data active = inhibition above about 60%
Each line names hits and unclear results; the compound was inactive in the other large screens (follow-up assays come after a bar, where shown). Only some compounds are listed: those with a hit (about 2.5% of all), similar ones and a draw of the others.

Cc1ccccc1CN1Cc2cnnn2-c2ccccc2C1C#N (stereo not drawn)	MC4R antag cAMP 37 (no result: NTR1 ag, Bfl-1 A1 inh) | U2OS cAMP counter inactive | MC4R antag conf 45
CN1CCN(CC(=O)Nc2ccc(Cl)cc2C(=O)c2ccccc2)CC1	none
Cc1ccccc1C(=O)N1Cc2cnnn2-c2ccccc2C1C#N (stereo not drawn)	none (no result: NTR1 ag, Bfl-1 A1 inh)
N=C1c2ccccc2CN1NC(=O)c1ccc(Br)cc1	none
CCOc1cc(CNCCc2c[nH]c3ccccc23)cc(Cl)c1OCC	MC4R barr agon 15 | MC4R barr conf 17 | MOR DOR agonist inactive
COc1ccc(-n2nnnc2C(CCSC)N2CCC(n3c(=O)[nH]c4ccccc43)CC2)cc1 (stereo not drawn)	none (no result: NTR1 ag, MC4R barr agon, MC4R antag cAMP, Bfl-1 A1 inh)
O=c1[nH]cc(N(CCCl)CCCl)c(=O)[nH]1	none (no result: Exocytosis inh, NTR1 ag, MC4R barr agon, MC4R antag cAMP, Bfl-1 A1 inh)
Nc1cccc(SC2CC(=O)N(c3ccc(Cl)cc3C(=O)c3ccccc3)C2=O)c1 (stereo not drawn)	MC4R barr agon 9.7 (no result: NTR1 ag, Bfl-1 A1 inh) | MC4R barr conf inactive | MOR DOR agonist inactive
CCC(C)N1C(=O)NC(=O)C2(Cc3c(ccc4ccccc34)N(C)C2)C1=O (stereo not drawn)	Exocytosis inh 60 | Exocytosis CP01 inactive
COc1ccccc1-c1cc(NC(C)=O)c2ncc(-c3ccccc3)n2c1	MC4R barr agon 16 (no result: NTR1 ag, Bfl-1 A1 inh) | MC4R barr conf 18 | MOR DOR agonist inactive
Cc1nn(C)cc1/C=C1/CC2C3CC=C4CC(O)CCC4(C)C3CCC2(C)C1=O (stereo not drawn)	none
CCCCCCCSc1cc(OC)c(CCNC)cc1OC	Exocytosis inh 85 | Exocytosis CP01 inactive
COc1ccc(CNCCc2ccc3c(c2)OCO3)cc1Br	none
NC(N)=N/N=C/c1cn(-c2ccccc2)nc1-c1cccs1	MC4R barr agon 12 | MC4R barr conf 19 | MOR DOR agonist 24
CCC(C)C1NC(=O)C(NC(=O)C(CC(C)C)N(C)C(=O)C2CCCN2C(=O)C(C)O)C(C)OC(=O)C(Cc2ccc(OC)cc2)N(C)C(=O)C2CCCN2C(=O)C(CC(C)C)NC(=O)[C@H](C)C(=O)[C@H](C(C)C)OC(=O)CC1O (stereo partly drawn)	none (no result: NTR1 ag, Bfl-1 A1 inh)
C/C(=N\Nc1cccc2ccccc12)c1c(O)n(Cc2ccccc2)c(=O)[nH]c1=O	MC4R antag cAMP 29 | U2OS cAMP counter inactive | MC4R antag conf inactive
N[C@@H](Cc1c[nH]c2ccccc12)c1nnc(SCc2ccccc2)o1	none
CCOC(=O)[C@]12Cc3cc(C)ccc3[C@H]1N(C(C)C)C(=O)c1ccccc12	none (no result: NTR1 ag, MC4R barr agon, MC4R antag cAMP, Bfl-1 A1 inh)
O=C(NCNC(=O)NC1C(=O)NC(=O)N1CO)NC1C(=O)NC(=O)N1CO (stereo not drawn)	none
Clc1ccc(C[n+]2c(-c3ccccc3)cc(-c3ccccc3)cc2-c2ccccc2)cc1	MC4R barr agon 16 | MC4R barr conf 20 | MOR DOR agonist inactive
N[C@@H](Cc1c[nH]c2ccccc12)c1nnc(SCc2ccc(Cl)cc2)o1	MC4R barr agon 10 | MC4R barr conf inactive | MOR DOR agonist inactive
CC12CCC3C(CC=C4CC(O)CCC43C)C1C/C(=C\c1ccccc1F)C2=O (stereo not drawn)	MC4R barr agon 27 | MC4R barr conf 25 | MOR DOR agonist inactive
